The values below come from ChEMBL document CHEMBL1938351, “The discovery of potent antagonists of NPBWR1 (GPR7)” (Bioorg Med Chem Lett, 2012).

SMILES strings stand for the structures. The source made the active and inactive calls. The calls are words filed in the database; no cut-off is given here. Where only a bound is given, the exact number is not on record here.

Data set [1] has as its target T1, Neuropeptides B/W receptor type 1 (Mus musculus, UniProt P49681).
T1 sequence (P49681 whole entry): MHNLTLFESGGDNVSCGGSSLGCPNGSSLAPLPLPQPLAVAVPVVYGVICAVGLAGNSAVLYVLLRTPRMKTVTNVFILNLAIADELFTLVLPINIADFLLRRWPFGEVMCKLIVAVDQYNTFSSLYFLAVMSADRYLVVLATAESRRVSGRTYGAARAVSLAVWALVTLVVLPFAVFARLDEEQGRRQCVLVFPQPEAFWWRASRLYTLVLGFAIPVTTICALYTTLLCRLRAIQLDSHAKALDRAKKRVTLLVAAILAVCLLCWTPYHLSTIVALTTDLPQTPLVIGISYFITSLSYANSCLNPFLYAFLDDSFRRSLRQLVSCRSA
Kind of data set: Displacement of [125]-hNPW23 from mouse NPBWR1 expressed in CHO-K1 cells membrane by scintillation proximity assay. It counts as cell membranes.

For data set [2], the target named is T1, Neuropeptides B/W receptor type 1. Kind of data set: Antagonist activity at mouse NPBWR1 expressed in CHO-K1 cells assessed as inhibition of hNPW23 and forskolin-stimulated cAMP production after 1 hr by TR-FRET assay. Format: functional, cell-based.
Data set [3] can be described thus: Metabolic stability in mouse liver microsomes assessed as compound remaining after 30 mins. It counts as ADME, Microsome. As to conditions: read-out: Stability. In a few lines: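 Compounds were incubated with mouse liver microsomes. The read-out was the percentage of parent compound remaining at 30 min.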
The next data set concerns LLC-PK1. Put plainly: P-glycoprotein-mediated efflux in pig LLC-PK1 cells expressing MDR1. It counts as cell-based. As to conditions: Sus scrofa.
In data set [4] the target is T2, Neuropeptides B/W receptor type 1 (Homo sapiens, UniProt P48145).
T2 sequence (P48145 whole entry): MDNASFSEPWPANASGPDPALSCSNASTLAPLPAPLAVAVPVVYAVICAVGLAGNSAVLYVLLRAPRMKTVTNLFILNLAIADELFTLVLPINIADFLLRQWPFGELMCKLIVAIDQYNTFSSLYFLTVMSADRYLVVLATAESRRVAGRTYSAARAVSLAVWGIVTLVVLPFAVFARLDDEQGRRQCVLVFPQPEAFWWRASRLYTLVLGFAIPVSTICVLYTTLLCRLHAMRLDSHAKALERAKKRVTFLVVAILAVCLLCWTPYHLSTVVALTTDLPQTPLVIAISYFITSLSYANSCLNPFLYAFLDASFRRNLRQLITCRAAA
Put plainly: Displacement of [125]-hNPW23 from human NPBWR1 expressed in CHO-K1 cells membrane by scintillation proximity assay. Format: cell membranes.

Data set [5] concerns the target T2, Neuropeptides B/W receptor type 1. Kind of data set: Antagonist activity at human NPBWR1 expressed in CHO-K1 cells assessed as inhibition of hNPW23 and forskolin-stimulated cAMP production after 1 hr by TR-FRET assay. Format: functional, cell-based.

Take `COc1ccc([C@@H](C)N[C@@H]2CC[C@H](C(=O)N3CCN(c4nccs4)CC3)[C@@H](c3ccsc3)C2)cc1`: the 50% inhibitory concentration (IC50) in data set [1] was found to be 0.194 µM; in data set [2], 0.207 µM.
Take `COc1ccc(C(C)(C)N[C@@H]2CC[C@H](C(=O)N3CCN(c4nc5ccccc5o4)CC3)[C@@H](c3ccsc3)C2)cc1`: the remaining at 0.5 h in data set [3] is < 10%. In addition, the result with LLC-PK1 was Active.
Turning to `CC(C)(N[C@@H]1CC[C@H](C(=O)N2CCN(c3ccc(Cl)cn3)CC2)[C@@H](c2ccsc2)C1)c1ccc(F)cc1`, the IC50 in data set [1] came to 0.017 µM; in data set [2], 0.32 µM.
Consider `COc1ccc([C@@H](C)N[C@@H]2CC[C@H](C(=O)N3CCN(c4ccc(C(F)(F)F)cn4)CC3)[C@@H](c3ccsc3)C2)cc1`, for which the 50% inhibitory concentration (IC50) in data set [2] was 0.2 µM.
On to `C[C@@H](N[C@@H]1CC[C@H](C(=O)N2CCN(c3ccc(Cl)cn3)CC2)[C@@H](c2ccsc2)C1)c1ccccc1`, for which the concentration for half-maximal inhibition (IC50) in data set [1] came out at 0.217 µM; in data set [2], 0.981 µM.
Turning to `COc1ccc(C2(N[C@@H]3CC[C@H](C(=O)N4CCN(c5nc6ccc(F)cc6o5)CC4)[C@@H](c4ccsc4)C3)CCC2)cc1`, the results for the concentration for half-maximal inhibition (IC50) in data set [1] and in data set [2] were 0.00018 µM and 0.0013 µM, respectively. Besides, the remaining at 0.5 h in data set [3] was < 10%. In the data set on LLC-PK1, the outcome was Active.
Take `COc1ccc([C@@H](C)N[C@@H]2CC[C@H](C(=O)N3CCN(c4nc5ccccc5[nH]4)CC3)[C@@H](c3ccsc3)C2)cc1`: the concentration for half-maximal inhibition (IC50) in data set [1] worked out at 0.0083 µM; in data set [2] it was 0.02 µM.
`COc1ccc(C2(N[C@@H]3CC[C@H](C(=O)N4CCN(c5nc6ccccc6[nH]5)CC4)[C@@H](c4ccsc4)C3)CCC2)cc1`: the IC50 was 0.0059 µM in data set [4], 0.011 µM in data set [5], 0.0011 µM in data set [1] and 0.003 µM in data set [2]. Besides, the remaining at 0.5 h in data set [3] was < 10%. Also, the result in the data set with LLC-PK1 was Active.
As to `COc1ccc(C2(N[C@@H]3CC[C@H](C(=O)N4CCN(c5nnc(C(F)(F)F)s5)CC4)[C@@H](c4ccsc4)C3)CCC2)cc1`, the remaining at 0.5 h in data set [3] was < 10%. The outcome with LLC-PK1 was Active.
On to `CC(C)(N[C@@H]1CC[C@H](C(=O)N2CCN(c3ccc(Cl)cn3)CC2)[C@@H](c2ccsc2)C1)c1ccc(Cl)cc1`, for which the figures for the IC50 in data set [1] and in data set [2] were 0.027 µM and 1.7 µM, respectively.
In the case of `COc1ccc([C@@H](C)N[C@@H]2CC[C@H](C(=O)N3CCN(c4nnc(C(F)(F)F)s4)CC3)[C@@H](c3ccsc3)C2)cc1`, the figures for the 50% inhibitory concentration (IC50) in data set [1] and in data set [2] were 0.042 µM and 0.115 µM, respectively.
Taken in the same sequence, the figures for `CC(C)(N[C@@H]1CC[C@H](C(=O)N2CCN(c3ccc(Cl)cn3)CC2)[C@@H](c2ccsc2)C1)c1ccc([N+](=O)[O-])cc1` were 0.1 µM and 1.1 µM.
Taken in the same sequence, the figures for `O=C([C@H]1CC[C@@H](NC2(c3ccccc3Br)CCC2)C[C@@H]1c1ccsc1)N1CCN(c2ccc(Cl)cn2)CC1` were 2.2 µM and 2.21 µM.
In the case of `COc1ccc(CN[C@@H]2CC[C@H](C(=O)N3CCN(c4ccc(Cl)cn4)CC3)[C@@H](c3ccsc3)C2)cc1`, the IC50 was 1.53 µM in data set [1] and 3.59 µM in data set [2].
`COc1ccc(C2(N[C@@H]3CC[C@H](C(=O)N4CCN(c5nc6cc(F)ccc6[nH]5)CC4)[C@@H](c4ccsc4)C3)CCC2)cc1`: the half-inhibitory concentration (IC50) in data set [1] was found to be 0.00042 µM; in data set [2], 0.00066 µM. In data set [3], the remaining at 0.5 h was < 10%. The outcome in the data set on LLC-PK1 was Active.
As to `COc1ccc(C2(N[C@@H]3CC[C@H](C(=O)N4CCN(c5ccc(Cl)cn5)CC4)[C@@H](c4ccsc4)C3)CCC2)cc1`, the IC50 in data set [1] is 0.0031 µM; in data set [2], 0.02 µM.
Take `COc1ccc(C(C)(C)N[C@@H]2CC[C@H](C(=O)N3CCN(c4nc5ccccc5[nH]4)CC3)[C@@H](c3ccsc3)C2)cc1`: the remaining at 0.5 h in data set [3] was < 10%. The result in the data set with LLC-PK1 was Active.
As for `Cc1ccc(C(C)(C)N[C@@H]2CC[C@H](C(=O)N3CCN(c4ccc(Cl)cn4)CC3)[C@@H](c3ccsc3)C2)cc1`, the IC50 in data set [1] came out at 0.016 µM; in data set [2], 0.211 µM.
Regarding `COc1ccc([C@@H](C)N[C@@H]2CC[C@H](C(=O)N3CCN(c4ccccn4)CC3)[C@@H](c3ccsc3)C2)cc1`, the IC50 in data set [2] was determined as 0.33 µM.
`COc1ccc(C2(N[C@@H]3CC[C@H](C(=O)N4CCN(c5nnc(Br)s5)CC4)[C@@H](c4ccsc4)C3)CCC2)cc1`: the remaining at 0.5 h in data set [3] was < 10%. In addition, the result with LLC-PK1 was Active.
`COc1ccc(C(C)(C)N[C@@H]2CC[C@H](C(=O)N3CCN(c4ccc(Cl)cn4)CC3)[C@@H](c3ccsc3)C2)cc1`: the IC50 in data set [1] amounted to 0.011 µM; in data set [2] it was 0.043 µM.
As for `COc1ccc([C@@H](C)N[C@@H]2CC[C@H](C(=O)N3CCN(c4ncccc4Cl)CC3)[C@@H](c3ccsc3)C2)cc1`, in data set [2], the IC50 was > 32 µM.
Regarding `COc1ccc([C@@H](C)N[C@@H]2CC[C@H](C(=O)N3CCN(c4cccc(Cl)n4)CC3)[C@@H](c3ccsc3)C2)cc1`, the IC50 in data set [2] is 7.49 µM.
Take `COc1ccc([C@@H](C)N[C@@H]2CC[C@H](C(=O)N3CCN(c4ncc(Br)s4)CC3)[C@@H](c3ccsc3)C2)cc1`: the IC50 in data set [1] was found to be 0.014 µM; in data set [2], 0.055 µM.
For `COc1ccc([C@@H](C)N[C@@H]2CC[C@H](C(=O)N3CCN(c4ccc(C)cn4)CC3)[C@@H](c3ccsc3)C2)cc1` the same measures were 0.074 µM and 0.4 µM.
For `COc1ccc(C2(N[C@@H]3CC[C@H](C(=O)N4CCN(c5nc6ccccc6o5)CC4)[C@@H](c4ccsc4)C3)CCC2)cc1`, the remaining at 0.5 h in data set [3] is < 10%. The outcome with LLC-PK1 was Active.
In the case of `COc1ccc([C@@H](C)N[C@@H]2CC[C@H](C(=O)N3CCN(c4nc5ccccc5s4)CC3)[C@@H](c3ccsc3)C2)cc1`, the IC50 in data set [1] was 0.0045 µM; in data set [2] it was 0.024 µM.
Taken in the same sequence, the figures for `COc1cccc(C2(N[C@@H]3CC[C@H](C(=O)N4CCN(c5ccc(Cl)cn5)CC4)[C@@H](c4ccsc4)C3)CCC2)c1` were 0.118 µM and 1.02 µM.
Take `COc1ccc([C@@H](C)N[C@@H]2CC[C@H](C(=O)N3CCN(c4cc(Cl)ccn4)CC3)[C@@H](c3ccsc3)C2)cc1`: the concentration for half-maximal inhibition (IC50) in data set [2] came out at 2.14 µM.
On to `COc1ccc([C@@H](C)N[C@@H]2CC[C@H](C(=O)N3CCN(c4ccc(Cl)cc4)CC3)[C@@H](c3ccsc3)C2)cc1`, for which the IC50 in data set [1] was determined as 3.72 µM; in data set [2], 3.87 µM.
For `COc1ccc(C2(N[C@@H]3CC[C@H](C(=O)N4CCN(c5ccc(Cl)cn5)CC4)[C@@H](c4ccsc4)C3)CC2)cc1` the same measures were 0.056 µM and 0.523 µM.
Consider `COc1ccc(C2(N[C@@H]3CC[C@H](C(=O)N4CCN(c5nc6ccccc6s5)CC4)[C@@H](c4ccsc4)C3)CCC2)cc1`, for which the results for the IC50 in data set [1] and in data set [2] were 0.00033 µM and 0.0018 µM, respectively. In addition, the remaining at 0.5 h in data set [3] was < 10%. In addition, the outcome in the data set with LLC-PK1 was Active.
In the case of `COc1ccc([C@@H](C)N[C@@H]2CC[C@H](C(=O)N3CCN(c4ccc(OC)cn4)CC3)[C@@H](c3ccsc3)C2)cc1`, the IC50 in data set [2] is 7.3 µM.
`COc1ccc(C2(N[C@@H]3CC[C@H](C(=O)N4CCN(c5nc6cc(C)ccc6o5)CC4)[C@@H](c4ccsc4)C3)CCC2)cc1`: the remaining at 0.5 h in data set [3] was < 10%. Also, the outcome with LLC-PK1 was Active.
Turning to `COc1ccc([C@@H](C)N[C@@H]2CC[C@H](C(=O)N3CCN(c4ccc(Cl)cn4)CC3)[C@@H](c3ccsc3)C2)cc1`, the IC50 in data set [4] was 0.324 µM; in data set [5] it was 1.92 µM; in data set [1], 0.025 µM; in data set [2], 0.36 µM. In addition, the remaining at 0.5 h in data set [3] stood at 0%. Besides, the result in the data set on LLC-PK1 was Active.
Consider `O=C([C@H]1CC[C@@H](NC2(c3ccc(Br)cc3)CCC2)C[C@@H]1c1ccsc1)N1CCN(c2ccc(Cl)cn2)CC1`, for which the IC50 in data set [1] turned out to be 0.082 µM; in data set [2] it was 0.601 µM.
For the compound `C[C@@H](N[C@@H]1CC[C@H](C(=O)N2CCN(c3ccc(Cl)cn3)CC2)[C@@H](c2ccsc2)C1)c1ccc(Br)cc1`, the IC50 stood at 0.134 µM in data set [1] and 2.63 µM in data set [2].
In the case of `COc1ccc([C@@H](C)N[C@@H]2CC[C@H](C(=O)N3CCN(c4ccc(C#N)cn4)CC3)[C@@H](c3ccsc3)C2)cc1`, the IC50 worked out at 1.14 µM in data set [1] and 7.05 µM in data set [2].
For `COc1ccc([C@@H](C)N[C@@H]2CC[C@H](C(=O)N3CCN(c4nc5ccccc5o4)CC3)[C@@H](c3ccsc3)C2)cc1` the same measures were 0.0028 µM and 0.018 µM.
Take `COc1ccc(C2(N[C@@H]3CC[C@H](C(=O)N4CCN(c5nc6cc(F)ccc6o5)CC4)[C@@H](c4ccsc4)C3)CCC2)cc1`: the results for the IC50 in data set [1] and in data set [2] were 0.0002 µM and 0.00086 µM, respectively. The remaining at 0.5 h in data set [3] is < 10%. Further, in the data set on LLC-PK1, the outcome was Active.
Turning to `O=C([C@H]1CC[C@@H](NC2(c3cccc(Br)c3)CCC2)C[C@@H]1c1ccsc1)N1CCN(c2ccc(Cl)cn2)CC1`, the IC50 in data set [1] amounted to 0.16 µM; in data set [2] it was 0.972 µM.
